Assay results: ChEMBL document CHEMBL3232844, “Synthesis and structure activity relationships of schweinfurthin indoles” (2014)

Columns and labels:
Format in all cases: functional
HOP-92 = assay: Cytotoxicity against human HOP92 cells; settings: for CC50: read-out: pLC50 (the source's name) (converted); for TGI: read-out: pTGI (converted)
Summary of the method: (§1)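 Tested in a 60-cell-line human tumor panel screen; the read-out is growth inhibition, reported as GI50 for each cell line.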

Malme-3M = assay: Cytotoxicity against human MALME-3M cells; settings: for CC50: read-out: pLC50 (the source's name) (converted); for TGI: read-out: pTGI (converted); summary of the method: as §1
SW-620 = assay: Cytotoxicity against human SW620 cells; settings: for CC50: read-out: pLC50 (the source's name) (converted); for TGI: read-out: pTGI (converted)
Summary of the method: (§2)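 Cell line run as part of the 60-cell-line screening panel; growth inhibition was reported as a GI50 for each line.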

RPMI-8226 = assay: Cytotoxicity against human RPMI8226 cells; settings: for CC50: read-out: pLC50 (the source's name) (converted); for TGI: read-out: pTGI (converted); summary of the method: as §1
[1] = Cytotoxicity against human UACC257 cells; settings: for GI50: UACC-257; for CC50: UACC-257, read-out: pLC50 (the source's name) (converted); for TGI: UACC-257, read-out: pTGI (converted); summary of the method: as §2
NCI-H522 = assay: Cytotoxicity against human NCI-H522 cells; settings: for CC50: read-out: pLC50 (the source's name) (converted); for TGI: read-out: pTGI (converted); summary of the method: as §1
SF-295 = assay: Cytotoxicity against human SF295 cells; settings: for CC50: read-out: pLC50 (the source's name) (converted); for TGI: read-out: pTGI (converted); summary of the method: as §1
TK-10 = assay: Cytotoxicity against human TK10 cells; settings: for TGI: read-out: pTGI (converted); summary of the method: as §2
[2] = Cytotoxicity against human EKVX cells; settings: for CC50: read-out: pLC50 (the source's name) (converted); for TGI: read-out: pTGI (converted); summary of the method: as §1
SN12C = assay: Cytotoxicity against human SN12C cells; settings: for TGI: read-out: pTGI (converted); summary of the method: as §1
U-251 = assay: Cytotoxicity against human U251 cells; settings: for CC50: read-out: pLC50 (the source's name) (converted); for TGI: read-out: pTGI (converted); summary of the method: as §2
[3] = Cytotoxicity against human Hs578T cells; settings: Hs-578T; for TGI: read-out: pTGI (converted); summary of the method: as §1
SK-MEL-28 = assay: Cytotoxicity against human SK-MEL-28 cells; settings: for CC50: read-out: pLC50 (the source's name) (converted); for TGI: read-out: pTGI (converted); summary of the method: as §1
HT-29 = assay: Cytotoxicity against human HT-29 cells; settings: for CC50: read-out: pLC50 (the source's name) (converted); for TGI: read-out: pTGI (converted); summary of the method: as §1
[4] = Cytotoxicity against human OVCAR3 cells; settings: for GI50: OVCAR-3; for CC50: OVCAR-3, read-out: pLC50 (the source's name) (converted); for TGI: OVCAR-3, read-out: pTGI (converted); summary of the method: as §1
SR = assay: Cytotoxicity against human SR cells; settings: for CC50: read-out: pLC50 (the source's name) (converted); for TGI: read-out: pTGI (converted); summary of the method: as §2
RXF 393 = assay: Cytotoxicity against human RXF393 cells; settings: for TGI: read-out: pTGI (converted); summary of the method: as §1

## COc1cc(/C=C/c2cc(O)c3cc[nH]c3c2)cc2c1O[C@]1(C)CC[C@@H](O)C(C)(C)[C@H]1C2
HOP-92
  GI50: 1.23 µM
  CC50: > 100 µM
  TGI: 19.1 µM
Malme-3M
  GI50: 1.74 µM
  CC50: 52.5 µM
  TGI: 10.7 µM
SW-620
  GI50: 1.26 µM
  CC50: 8.13 µM
  TGI: 3.16 µM
RPMI-8226
  GI50: 0.316 µM
  CC50: > 100 µM
  TGI: 2.51 µM
[1]
  GI50: 2.34 µM
  CC50: 28.8 µM
  TGI: 8.32 µM
NCI-H522
  GI50: 1.29 µM
  CC50: 41.7 µM
  TGI: 8.32 µM
SF-295; read-out: GI50
  GI50: 0.23 µM
SF-295; read-out: pGI50 (converted)
  GI50: 0.234 µM
SF-295
  CC50: 6.03 µM
  TGI: 1 µM
TK-10
  GI50: 5.62 µM
  LC50: > 100 µM
  TGI: 49 µM
[2]
  GI50: 3.47 µM
  CC50: 91.2 µM
  TGI: 27.5 µM
SN12C
  GI50: 7.08 µM
  LC50: > 100 µM
  TGI: 67.6 µM
U-251
  GI50: 0.479 µM
  CC50: > 100 µM
  TGI: 13.8 µM
[3]
  GI50: 0.251 µM
  LC50: > 100 µM
  TGI: 0.871 µM
SK-MEL-28
  GI50: 1.48 µM
  CC50: > 100 µM
  TGI: > 100 µM
HT-29
  GI50: 0.708 µM
  CC50: 93.3 µM
  TGI: 4.07 µM
[4]
  GI50: 1.82 µM
  CC50: > 100 µM
  TGI: 10.5 µM
SR
  GI50: 0.302 µM
  CC50: > 100 µM
  TGI: 9.55 µM
RXF 393
  GI50: 0.115 µM
  LC50: 0.871 µM
  TGI: 0.316 µM

## COc1cc(/C=C/c2cc(O)c3cc(CC=C(C)C)[nH]c3c2)cc2c1O[C@]1(C)CC[C@@H](O)C(C)(C)[C@H]1C2
HOP-92
  GI50: 1.38 µM
  CC50: > 100 µM
  TGI: 42.7 µM
Malme-3M
  GI50: 4.9 µM
  CC50: > 100 µM
  TGI: > 100 µM
SW-620
  GI50: 2.04 µM
  CC50: 39.8 µM
  TGI: 8.32 µM
RPMI-8226
  GI50: 0.282 µM
  CC50: > 100 µM
  TGI: 32.4 µM
[1]
  GI50: 12 µM
  CC50: > 100 µM
  TGI: 81.3 µM
NCI-H522
  GI50: 4.9 µM
  CC50: > 100 µM
  TGI: 43.7 µM
SF-295; read-out: GI50
  GI50: 0.29 µM
SF-295; read-out: pGI50 (converted)
  GI50: 0.288 µM
SF-295
  CC50: 51.3 µM
  TGI: 1.51 µM
TK-10
  GI50: 19.1 µM
  LC50: > 100 µM
  TGI: > 100 µM
[2]
  GI50: 4.79 µM
  CC50: > 100 µM
  TGI: > 100 µM
SN12C
  GI50: 58.9 µM
  LC50: > 100 µM
  TGI: > 100 µM
U-251
  GI50: 0.603 µM
  CC50: > 100 µM
  TGI: > 100 µM
[3]
  GI50: 0.309 µM
  LC50: > 100 µM
  TGI: > 100 µM
SK-MEL-28
  GI50: 4.68 µM
  CC50: 91.2 µM
  TGI: 50.1 µM
HT-29
  GI50: 2.63 µM
  CC50: 79.4 µM
  TGI: 18.6 µM
[4]
  GI50: 43.7 µM
  CC50: > 100 µM
  TGI: > 100 µM
SR
  GI50: 0.759 µM
  CC50: > 100 µM
  TGI: > 100 µM
RXF 393
  GI50: 0.0832 µM
  LC50: 11.2 µM
  TGI: 0.447 µM

## COc1cc(/C=C/c2cc(O)c3c(CC=C(C)C)c[nH]c3c2)cc2c1O[C@]1(C)CC[C@@H](O)C(C)(C)[C@H]1C2
HOP-92
  GI50: 0.589 µM
  CC50: 50.1 µM
  TGI: 50.1 µM
SW-620
  GI50: 0.447 µM
  CC50: 10.7 µM
  TGI: 1.74 µM
[1]
  GI50: 1.23 µM
  CC50: 50.1 µM
  TGI: 50.1 µM
SF-295; read-out: GI50
  GI50: < 0.021 µM
SF-295; read-out: pGI50 (converted)
  GI50: 0.0316 µM
SF-295
  CC50: 0.513 µM
  TGI: 0.135 µM
TK-10
  GI50: 7.76 µM
  LC50: 50.1 µM
  TGI: 50.1 µM
[2]
  GI50: 1.07 µM
  CC50: 50.1 µM
  TGI: 50.1 µM
SN12C
  GI50: 12 µM
  LC50: 50.1 µM
  TGI: 50.1 µM
U-251
  GI50: 0.151 µM
  CC50: 50.1 µM
  TGI: 50.1 µM
[3]
  GI50: 0.0708 µM
  LC50: 50.1 µM
  TGI: 1 µM
SK-MEL-28
  GI50: 0.55 µM
  CC50: 50.1 µM
  TGI: 1.91 µM
HT-29
  GI50: 0.132 µM
  CC50: 50.1 µM
  TGI: 2 µM
[4]
  GI50: 13.5 µM
  CC50: 50.1 µM
  TGI: 50.1 µM
SR
  GI50: 0.295 µM
  CC50: 50.1 µM
  TGI: 50.1 µM
RXF 393
  GI50: 0.0447 µM
  LC50: 12.9 µM
  TGI: 0.457 µM
